ChEMBL document CHEMBL4725347, “Discovery of a Monoiodo Aza-BODIPY Near-Infrared Photosensitizer: in vitro and in vivo Evaluation for Photodynamic Therapy” (J Med Chem, 2020)
Calls of active or inactive are those of the source. No cut-off for these calls is given here.

Experiments:
[1] = test system: HeLa; test: Induction of reactive oxygen species generation in human HeLa cells at 0.004 to 2.5 uM incubated for 3 hrs under dark condition by confocal scanning microscopic analysis; assay type: cell-based; conditions: dose 0.004-2.5 µM
How it was run: (§1)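 HeLa cells were exposed to 0.004, 0.02, 0.10, 0.5 or 2.5 μM for 3 h, washed, and loaded with H2DCFDA 10 μM in PBS for 20 min at 37 °C. After washing, cells in PBS were irradiated with 54 J/cm² (λ > 590 nm) or kept dark. Fluorescence was read by confocal microscopy and by plate reader (ex 485/em 538 nm).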

[2] = test system: HeLa; test: Induction of apoptosis in human HeLa cells assessed as viable cells at 40 nM preincubated for 3 hrs followed by 54 J/cm2 light irradiation and measured after 24 hrs by Annexin-V-FITC/propidium iodide staining based flow cytometry (reference value: 90.74%); assay type: functional; conditions: light or radiation study, read-out: Activity
How it was run: (§2)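 HeLa cells in six-well plates were exposed to compound for 3 h, irradiated (λ > 590 nm), and incubated 24 h at 37 °C. Cells were then harvested, washed with PBS, and stained with annexin V-FITC/PI for 20 min at room temperature before immediate flow cytometry. Untreated, unirradiated cells served as control.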

[3] = Drug uptake in mitochondria of human HeLa cells at 5 uM incubated for 2 hrs under dark condition by mito-tracker green FM dye based laser confocal microscopic analysis; assay type: ADME
How it was run: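 HeLa cells adhered overnight on glass-bottom dishes and were loaded with 5 μM compound in the dark for 2 h. After PBS washes, cells were stained with Mito-Tracker Green FM 250 nM for 30 min, Lyso-Tracker Green 160 nM for 30 min, or ER-Tracker Green 2 μM for 45 min. Confocal imaging: trackers excited at 488 nm, collected 500–560 nm; compound excited at 633 nm, collected 650–740 nm.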

[4] = test system: HeLa; test: Antitumor activity against human HeLa cells xenografted in Balb/c nu/nu mouse assessed as tumor growth inhibition at 2 mg/kg, iv pretreated for 15 mins followed by 54 J/cm2 light irradiation for 10 mins and measured after 24 days; assay type: functional, organism-based
How it was run: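 Female Balb/c nu/nu mice with subcutaneous HeLa tumors (5×10^6 cells) reaching 80–100 mm³ on day 7 were randomized, n = 5 per group. Mice received 2 mg/kg by tail vein, or saline for controls. After 15 min the tumor was irradiated once with 54 J/cm² (75 W halogen lamp, >590 nm filter, 90 mW/cm², 10 min), unanaesthetized. Calipers every other day; V = 0.5×L×W²; body weight tracked.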

[5] = Absorption property of the compound in chloroform assessed as hypsochromic shift by measuring maximum absorption wavelength by UV-visible spectrophotometric method; assay type: physicochemical
How it was run: (§3)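 Electronic absorption spectra recorded by UV-visible spectrophotometry at room temperature. Solvents were chloroform, isopropanol, acetonitrile, DMF, and PBS buffer containing 1% Cremophor EL/1,2-propanediol (10:3, v:v). Chloroform data were referenced to the non-halogenated parent dye.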

[6] = Drug uptake in human HeLa cells xenografted Balb/c nu/nu mouse tumor at 2 mg/kg, iv measured after 3 hrs by fluorescence imaging analysis; assay type: ADME, organism-based, Neoplasm; conditions: in vivo
How it was run: (§4)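 Female Balb/c nu/nu mice bore subcutaneous HeLa tumors (5×10^6 cells, right back) and received 2 mg/kg via tail vein. Living mice were imaged under isoflurane at time points (ex 680/em 720 nm, 1 s exposure). At set times mice were euthanized and heart, liver, spleen, lungs, kidneys and tumor imaged ex vivo; ROI quantified, mean ± SD, n = 3.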

[7] = Emission property of the compound in chloroform assessed as maximum emission wavelength by fluorescence spectrophotometric method; assay type: physicochemical
How it was run: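 Fluorescence spectrum recorded in chloroform by fluorescence spectrophotometer at room temperature.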

[8] = test system: MCF7; test: Phototoxicity against human MCF7 cells assessed as reduction in cell viability preincubated for 3 hrs followed by 54 J/cm2 light irradiation and measured after 24 hrs by MTT assay; assay type: functional, cell-based; conditions: MCF7, light or radiation study
How it was run: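 PS formulated in PBS containing Cremophor EL/1,2-propanediol (10:3, v:v) after THF removal, filtered, with concentration confirmed by UV-Vis. Cells were grown in DMEM with 10% FBS and seeded at 3×10^3 per well overnight. They were incubated with PS for 3 h, irradiated at λ > 590 nm, kept 24 h at 37 °C, then given MTT (0.5 mg/mL, 4 h) with DMSO solubilization and A490 read-out.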

[9] = Drug uptake in human HeLa cells xenografted Balb/c nu/nu mouse liver at 2 mg/kg, iv measured within 1 hr by fluorescence imaging analysis; assay type: ADME, organism-based; conditions: in vivo; how it was run: as §4
[10] = Dark toxicity in human MCF7 cells assessed as reduction in cell viability after 3 hrs by MTT assay; assay type: cell-based
[11] = Toxicity in human HeLa cells xenografted Balb/c nu/nu mouse assessed as body weight loss at 2 mg/kg, iv pretreated for 15 mins followed by 54 J/cm2 light irradiation for 10 mins and measured for 24 days; assay type: organism-based; conditions: in vivo, 0.25 h
How it was run: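 Female Balb/c nu/nu mice (18-22 g) carried subcutaneous HeLa cells (about 5×10^6, right back) and were treated on day 7 at a tumor volume of 80-100 mm³. Five mice per group received a tail-vein dose; saline controls were also irradiated. Fifteen minutes later the tumor was irradiated once with a 75 W halogen lamp (590 nm cut-on, 90 mW/cm², 10 min), without anaesthesia. Body weight was recorded every other day.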

[12] = test system: HeLa; test: Induction of apoptosis in human HeLa cells assessed as necrotic cells at 200 nM preincubated for 3 hrs followed by 27 J/cm2 light irradiation and measured after 24 hrs by Annexin-V-FITC/propidium iodide staining based flow cytometry (reference value: 2.8%); assay type: functional; how it was run: as §2
[13] = Absorption property of the compound in chloroform assessed as absorption coefficient by UV-visible spectrophotometric method; assay type: physicochemical; how it was run: as §3
[14] = Photostability of the compound in N,N-dimethylformamide assessed as compound degradation irradiated with 90 mW/cm2 light; assay type: physicochemical
[15] = test system: HeLa; test: Induction of apoptosis in human HeLa cells assessed as early apoptotic cells at 200 nM preincubated for 3 hrs followed by 54 J/cm2 light irradiation and measured after 24 hrs by Annexin-V-FITC/propidium iodide staining based flow cytometry (reference value: 0.54%); assay type: functional; how it was run: as §2
[16] = test system: HeLa; test: Induction of apoptosis in human HeLa cells assessed as early apoptotic cells at 200 nM preincubated for 3 hrs followed by 27 J/cm2 light irradiation and measured after 24 hrs by Annexin-V-FITC/propidium iodide staining based flow cytometry (reference value: 0.54%); assay type: functional; how it was run: as §2
[17] = test system: HeLa; test: Induction of apoptosis in human HeLa cells assessed as early apoptotic cells at 40 nM preincubated for 3 hrs followed by 54 J/cm2 light irradiation and measured after 24 hrs by Annexin-V-FITC/propidium iodide staining based flow cytometry (reference value: 0.54%); assay type: functional; how it was run: as §2
[18] = Photostability of the compound in acetonitrile assessed as compound degradation irradiated with 90 mW/cm2 light; assay type: physicochemical
[19] = Absorption property of the compound in isopropanol assessed as absorption coefficient by UV-visible spectrophotometric method; assay type: physicochemical; how it was run: as §3
[20] = Photostability of the compound in isopropanol assessed as compound degradation irradiated with 90 mW/cm2 light; assay type: physicochemical
[21] = test system: HeLa; test: Induction of reactive oxygen species generation in human HeLa cells at 2.5 uM incubated for 3 hrs prior to H2DCFDA addition for 20 mins followed by 54 J/cm2 light irradiation by microplate reader analysis relative to dark treated cells; assay type: functional; how it was run: as §1

Drug uptake [3]: Active | Activity [5]: 678 nm | Drug uptake [6]: Active | Activity [7]: 721 nm | Drug uptake [9]: Active | Activity [13]: 97000 M⁻¹ cm⁻¹ | Stabilty [14]: Unstable | Stabilty [18]: Stable | Activity [19]: 59300 M⁻¹ cm⁻¹ | Stabilty [20]: Stable
SMILES: COc1ccc(C2=[N+]3C(=Nc4c(-c5ccccc5)cc(-c5ccc(OC)cc5)n4[B-]3(F)F)C(c3ccccc3)=C2I)cc1
Activity [1]: Non-Toxic | viability at 0.04 µM [2]: 77.3% | TGI [4]: Active | IC50 [8]: 100 nM | IC50 at 3 h [10]: > 50000 nM | Activity [11]: Non-Toxic | Activity [12]: 21.64% | Activity [15]: 81.04% | Activity [16]: 20.46% | Activity [17]: 10.68% | fold change (FC) [21]: 77
